ChEMBL document CHEMBL2203249, “Optimization of a small tropomyosin-related kinase B (TrkB) agonist 7,8-dihydroxyflavone active in mouse models of depression” (J Med Chem, 2012)
Calls of active or inactive are those of the source. The rule behind the calls is not given here.

Assays:
Liver microsomes = assay: Metabolic stability in human liver microsomes assessed as formation of reactive metabolites at 1 uM after 1 hr; assay type: ADME, Microsome
CYP2D6 [1] = biological target: T1, CYP2D6 (Homo sapiens, UniProt P10635); assay: Inhibition of CYP2D6 at 30 uM; assay type: ADME
T1 sequence (P10635 whole entry): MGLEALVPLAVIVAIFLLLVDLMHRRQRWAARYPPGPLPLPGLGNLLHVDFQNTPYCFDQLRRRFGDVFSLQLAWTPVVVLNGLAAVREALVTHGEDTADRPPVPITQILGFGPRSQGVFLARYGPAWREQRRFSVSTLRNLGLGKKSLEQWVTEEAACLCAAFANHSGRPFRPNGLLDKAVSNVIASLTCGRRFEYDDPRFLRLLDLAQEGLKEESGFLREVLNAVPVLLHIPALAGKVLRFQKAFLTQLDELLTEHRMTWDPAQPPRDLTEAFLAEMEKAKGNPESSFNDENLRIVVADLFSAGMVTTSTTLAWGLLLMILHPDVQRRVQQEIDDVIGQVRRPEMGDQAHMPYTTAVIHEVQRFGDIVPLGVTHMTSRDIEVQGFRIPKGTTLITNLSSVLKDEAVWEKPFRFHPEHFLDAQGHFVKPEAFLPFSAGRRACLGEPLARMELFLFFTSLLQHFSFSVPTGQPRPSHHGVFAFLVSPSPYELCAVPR

Mus musculus [2] = species on record: Mus musculus; assay: Agonist activity at TrkB receptor in C57BL/J6 mouse brain assessed as TrkB phosphorylation at tyrosine 706 in hippocampus at […] by immunoblotting analysis; assay type: functional, organism-based
CYP3A4 [3] = biological target: T2, CYP3A4 (Homo sapiens, UniProt P08684); assay: Inhibition of CYP3A4 at 3 uM using modazolam substrate; assay type: ADME; conditions: probe midazolam (printed: modazolam)
T2 sequence (P08684 whole entry): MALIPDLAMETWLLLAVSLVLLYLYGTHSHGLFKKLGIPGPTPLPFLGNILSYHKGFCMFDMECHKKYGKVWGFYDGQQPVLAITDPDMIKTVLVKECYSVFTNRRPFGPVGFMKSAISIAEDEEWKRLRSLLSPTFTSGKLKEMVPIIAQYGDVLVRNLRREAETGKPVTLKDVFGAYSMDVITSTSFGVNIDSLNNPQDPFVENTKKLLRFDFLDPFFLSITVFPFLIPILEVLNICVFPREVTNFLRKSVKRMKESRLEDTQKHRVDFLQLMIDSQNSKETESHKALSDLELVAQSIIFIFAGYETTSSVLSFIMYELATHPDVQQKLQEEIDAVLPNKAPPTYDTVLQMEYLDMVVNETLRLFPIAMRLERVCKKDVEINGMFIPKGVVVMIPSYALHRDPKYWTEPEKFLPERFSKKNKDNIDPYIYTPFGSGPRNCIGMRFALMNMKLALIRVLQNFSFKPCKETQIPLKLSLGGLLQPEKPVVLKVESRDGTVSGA

CYP3A4 [4] = biological target: T2, CYP3A4; assay: Inhibition of CYP3A4 at 30 uM using modazolam substrate; assay type: ADME; conditions: probe midazolam (printed: modazolam)
HepG2 [5] = assay: Genotoxicity in human HepG2 cells assessed as induction of DNA lesion at 100 uM after 24 hrs by comet assay; assay type: toxicity, cell-based; conditions: hepg2, 24 h
In short: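 HepG2 cells were exposed to 100 μM for 24 h, with etoposide as positive control. Cells were embedded in agarose, lysed 2 h at 4°C at pH 10, unwound 40 min in alkali at pH >13 and electrophoresed at 25 V for 30 min at 4°C. After ethidium bromide staining, comet-tail nuclei were counted in >100 cells per field. Three independent experiments, one-way ANOVA.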

CYP2C19 [6] = biological target: T3, CYP2C19 (Homo sapiens, UniProt P33261); assay: Inhibition of CYP2C19 at 30 uM; assay type: ADME
T3 sequence (P33261 whole entry): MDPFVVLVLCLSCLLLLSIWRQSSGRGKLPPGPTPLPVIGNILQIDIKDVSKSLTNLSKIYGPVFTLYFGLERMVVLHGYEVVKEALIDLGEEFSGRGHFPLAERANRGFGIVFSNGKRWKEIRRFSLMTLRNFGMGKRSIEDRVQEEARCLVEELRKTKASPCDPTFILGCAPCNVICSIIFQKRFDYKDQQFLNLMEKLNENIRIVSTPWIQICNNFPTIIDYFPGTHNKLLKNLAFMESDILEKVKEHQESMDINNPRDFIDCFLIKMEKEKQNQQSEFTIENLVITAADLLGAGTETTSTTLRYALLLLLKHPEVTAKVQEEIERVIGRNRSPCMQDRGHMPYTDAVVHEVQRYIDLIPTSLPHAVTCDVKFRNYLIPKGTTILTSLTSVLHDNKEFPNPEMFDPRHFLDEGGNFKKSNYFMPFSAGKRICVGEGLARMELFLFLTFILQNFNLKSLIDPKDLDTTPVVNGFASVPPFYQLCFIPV
In short: (§1)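 CYP inhibition was tested at 3 and 30 μM and reported as percent inhibition. The assay was run by a contract lab.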

Mus musculus [7] = assay: Agonist activity at TrkB receptor in C57BL/J6 mouse brain assessed as Akt phosphorylation at serine 473 in hippocampus at 2.5 mg/kg, po after 2 hrs by immunoblotting analysis; assay type: functional, organism-based; set-up: dose 2.5 mg/kg
[8] = biological target: BDNF/NT-3 growth factors receptor (Rattus norvegicus) (UniProt Q63604); assay: Agonist activity at TrkB receptor in rat primary neurons assessed as Akt phosphorylation at 500 nM after 15 mins by immunoblotting analysis; assay type: functional
BDNF/NT-3 growth factors receptor (Rattus norvegicus), sequence (Q63604 whole entry): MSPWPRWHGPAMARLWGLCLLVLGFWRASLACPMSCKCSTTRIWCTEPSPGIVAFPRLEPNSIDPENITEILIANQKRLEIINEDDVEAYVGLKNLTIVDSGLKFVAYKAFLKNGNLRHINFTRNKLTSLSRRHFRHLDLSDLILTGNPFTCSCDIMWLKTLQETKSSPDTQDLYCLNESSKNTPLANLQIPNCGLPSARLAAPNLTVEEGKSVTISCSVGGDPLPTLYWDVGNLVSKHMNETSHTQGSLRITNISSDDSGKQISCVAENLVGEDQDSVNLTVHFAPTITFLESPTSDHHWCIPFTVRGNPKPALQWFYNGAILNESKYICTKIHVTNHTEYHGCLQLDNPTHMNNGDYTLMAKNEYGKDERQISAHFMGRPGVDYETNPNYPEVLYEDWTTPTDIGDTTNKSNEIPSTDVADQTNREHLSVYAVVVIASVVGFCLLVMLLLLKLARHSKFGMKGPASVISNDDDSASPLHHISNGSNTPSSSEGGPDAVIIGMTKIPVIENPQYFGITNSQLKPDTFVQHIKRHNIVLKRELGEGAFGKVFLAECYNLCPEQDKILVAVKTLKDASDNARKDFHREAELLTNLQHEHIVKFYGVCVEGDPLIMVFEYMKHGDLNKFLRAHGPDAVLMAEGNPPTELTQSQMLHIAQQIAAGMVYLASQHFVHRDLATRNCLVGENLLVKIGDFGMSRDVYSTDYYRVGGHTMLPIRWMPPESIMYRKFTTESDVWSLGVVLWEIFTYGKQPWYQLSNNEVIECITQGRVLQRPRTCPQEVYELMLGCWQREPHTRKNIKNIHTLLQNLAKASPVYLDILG
In short: (§2)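 Primary cortical cultures from E17 rat embryos were exposed to 500 nM for 15 min. Lysates were immunoblotted for p-TrkB and p-Akt (20 μg per lane). Two replicate experiments.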

Mus musculus [9] = assay: Agonist activity at TrkB receptor in C57BL/J6 mouse brain assessed as TrkB phosphorylation at tyrosine 816 in dentate gyrus at 2.5 mg/kg, po administered qd for 21 days by immunohistochemical staining; assay type: functional, organism-based; set-up: dose 2.5 mg/kg
In short: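 Mice were gavaged with 2.5 mg/kg/day for 21 days and perfused with 4% paraformaldehyde. Paraffin sections of 6 μm had antigen retrieval by boiling in 10 mM citrate, pH 6.0. Sections were stained with anti-p-TrkB 816 at 1:300 and anti-TrkB at 1:50, with fluorescent secondaries and DAPI, and dentate gyrus was examined.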

Plasma = assay: Fraction unbound in human plasma at 5 uM; assay type: ADME, cell-free
In short: (§3)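 Human plasma protein binding was tested at 5 μM, reporting fraction unbound, fraction bound and recovery. The assay was run by a contract lab.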

Mus musculus [10] = assay: Antidepressant activity in C57BL/J6 mouse assessed as reduction of immobility at 2.5 mg/kg, po administered qd for 21 days recorded in last 4 mins by forced swim test; assay type: functional; set-up: scale not given: the % may be the effect or the level left
In short: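 Male C57BL/6J mice, 2–3 months old, were gavaged daily for 21 days with drug (5 or 2.5 mg/kg) or saline and adapted to the test room for 2 days. With no preswim, each mouse was placed for 6 min in a 16-cm cylinder of 24 °C water, 14 cm deep. Immobility in the last 4 min was scored blind and compared by unpaired t-test (n=6 or 8).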

CYP3A4 [11] = biological target: T2, CYP3A4; assay: Inhibition of CYP3A4 at 30 uM using testosterone substrate; assay type: ADME; conditions: probe testosterone
Mus musculus [12] = assay: Agonist activity at TrkB receptor in C57BL/J6 mouse brain assessed as TrkB phosphorylation at tyrosine 816 in hippocampus at 1 mg/kg, po after 2 hrs by immunoblotting analysis; assay type: functional, organism-based; set-up: dose 1 mg/kg
In short: (§4)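 Hippocampus from male C57BL/6J mice was taken 2 h after a single 1 mg/kg oral dose. Brain was homogenised and ultracentrifuged, and 40 μg supernatant was immunoblotted for p-TrkB, p-Akt and p-MAPK.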

HepG2 [13] = assay: Cytotoxicity against human HepG2 cells assessed as cell death upto 100 uM after 24 hrs by LDH assay; assay type: cell-based; conditions: hepg2, 24 h
In short: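 HepG2 cells were exposed to a range of concentrations up to 100 μM for 24 h, and cytotoxicity was measured by LDH release. n=3.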

CYP3A4 [14] = biological target: T2, CYP3A4; assay: Inhibition of CYP3A4 at 3 uM using testosterone substrate; assay type: ADME; conditions: probe testosterone
CYP2C9 [15] = biological target: T4, CYP2C9 (Homo sapiens, UniProt P11712); assay: Inhibition of CYP2C9 at 30 uM; assay type: ADME; in short: as §1
T4 sequence (P11712 whole entry): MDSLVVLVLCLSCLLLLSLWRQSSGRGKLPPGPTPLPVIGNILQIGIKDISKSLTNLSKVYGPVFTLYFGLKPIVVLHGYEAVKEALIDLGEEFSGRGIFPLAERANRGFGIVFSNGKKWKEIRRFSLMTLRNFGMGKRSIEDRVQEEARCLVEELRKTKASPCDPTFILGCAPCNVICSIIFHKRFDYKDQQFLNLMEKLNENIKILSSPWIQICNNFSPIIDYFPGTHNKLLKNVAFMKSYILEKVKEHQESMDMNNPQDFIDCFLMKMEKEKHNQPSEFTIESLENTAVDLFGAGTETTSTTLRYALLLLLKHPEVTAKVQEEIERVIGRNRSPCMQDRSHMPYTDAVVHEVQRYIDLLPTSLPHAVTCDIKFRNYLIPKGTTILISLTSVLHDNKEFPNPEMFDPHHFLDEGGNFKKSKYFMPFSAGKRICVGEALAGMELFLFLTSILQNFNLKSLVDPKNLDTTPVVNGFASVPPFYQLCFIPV

CYP2C9 [16] = biological target: T4, CYP2C9; assay: Inhibition of CYP2C9 at 3 uM; assay type: ADME; in short: as §1
Mus musculus [17] = assay: Toxicity in C57BL/J6 mouse assessed as increase in locomotion at 2.5 mg/kg, po administered qd for 21 days by locomotor activity assay; assay type: organism-based; set-up: dose 2.5 mg/kg, route oral; conditions: in vivo, 504 h
In short: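 Male C57BL/6J mice were given compound or saline vehicle by oral gavage once daily for 21 days, with forced swim and tail suspension tests also run. Ambulations (consecutive photobeam breaks) were recorded in automated locomotor chambers for 2 h, binned at 30 min intervals.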

[18] = Drug recovery in human plasma at 5 uM; assay type: ADME, cell-free; conditions: read-out: Drug uptake; in short: as §3
Mus musculus [19] = assay: Agonist activity at TrkB receptor in C57BL/J6 mouse brain assessed as Akt phosphorylation at serine 473 in hippocampus at 1 mg/kg, po after 2 hrs by immunoblotting analysis; assay type: functional, organism-based; set-up: dose 1 mg/kg; in short: as §4
HepG2 [20] = assay: Genotoxicity in human HepG2 cells assessed as micronuclei formation at 50 uM after 24 hrs by DAPI staining; assay type: toxicity, cell-based; conditions: hepg2, 24 h
In short: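 HepG2 cells were exposed to 50 μM for 24 h, with benzo(a)pyrene as positive control. Cells were swollen in hypotonic KCl/NaCl for 10 min at 37°C, fixed in methanol/acetic acid 3:1 and stained with DAPI at 2 μg/ml. Three independent experiments, one-way ANOVA.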

[21] = Metabolic stability in human liver microsomes assessed as remaining parent compound at 1 uM after 1 hr in the absence of […]; assay type: ADME, Microsome; conditions: read-out: Stability
In short: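 Human liver microsomes were incubated with test compound at 1 μM for 1 h. Percent parent remaining was measured with cofactor and in a cofactor-free control. The work was done by a contract lab.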

CYP2C19 [22] = biological target: T3, CYP2C19; assay: Inhibition of CYP2C19 at 3 uM; assay type: ADME; in short: as §1
Mus musculus [23] = assay: Agonist activity at TrkB receptor in C57BL/J6 mouse brain assessed as TrkB phosphorylation at tyrosine 816 in hippocampus at 2.5 mg/kg, po after 2 hrs by immunoblotting analysis; assay type: functional, organism-based; set-up: dose 2.5 mg/kg
CYP2D6 [24] = biological target: T1, CYP2D6; assay: Inhibition of CYP2D6 at 3 uM; assay type: ADME
[25] = biological target: BDNF/NT-3 growth factors receptor (Rattus norvegicus) (UniProt Q63604); assay: Agonist activity at TrkB receptor in rat primary neurons assessed as TrkB phosphorylation at tyrosine 816 at 500 nM after 15 mins by immunoblotting analysis; assay type: functional; in short: as §2
Mus musculus [26] = assay: Antidepressant activity in C57BL/J6 mouse assessed as reduction of immobility at 2.5 mg/kg, po administered qd for 21 days by tail suspension test; assay type: functional, organism-based; set-up: dose 2.5 mg/kg
In short: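 Male C57BL/6J mice were gavaged once daily for 21 days with 2.5 mg/kg or saline vehicle, then tested for immobility during tail suspension. n=8, Student's t-test.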

| SMILES | Stability (Liver microsomes) | inhibition at 30 µM (CYP2D6 [1]) | Activity (Mus musculus [2]) | inhibition at 3 µM (CYP3A4 [3]) | inhibition at 30 µM (CYP3A4 [4]) | Activity (HepG2 [5]) | inhibition at 30 µM (CYP2C19 [6]) | Activity (Mus musculus [7]) | Activity [8] | Activity (Mus musculus [9]) | Fu (Plasma) | Activity (Mus musculus [10]) | inhibition at 30 µM (CYP3A4 [11]) | Activity (Mus musculus [12]) | Activity (HepG2 [13]) | inhibition at 3 µM (CYP3A4 [14]) | inhibition at 30 µM (CYP2C9 [15]) | inhibition at 3 µM (CYP2C9 [16]) | Activity (Mus musculus [17]) | remaining at 5 µM [18] | further results |
| --- | --- | --- | --- | --- | --- | --- | --- | --- | --- | --- | --- | --- | --- | --- | --- | --- | --- | --- | --- | --- | --- |
| Cc1nc2ccc3c(=O)cc(-c4ccc(N5CCCC5)cc4)oc3c2[nH]1 | Stable | 32% | Active | 10.8% | 40.5% | Non-toxic | 57.7% | Active | Active | Active | 0.03% | 45% | 43.3% | Active | Non-toxic | 4.5% | 73.6% | 12.4% | Non-toxic | 86.3% | Activity (Mus musculus [19]): Active; Activity (HepG2 [20]): Non-toxic; remaining at 1 h, 1 µM [21]: 92.2%; inhibition at 3 µM (CYP2C19 [22]): 11.1%; Activity (Mus musculus [23]): Active; inhibition at 3 µM (CYP2D6 [24]): 8.7%; Activity [25]: Active; Activity (Mus musculus [26]): Active |
| O=c1cc(-c2ccc(N3CCCC3)cc2)oc2c1ccc1cc[nH]c12 | Unstable | 81.6% | Active | 3.9% | 48.1% | Non-toxic | 90% | Active | Active | Active | 0.07% | inactive | 18.7% | Active | Non-toxic | 3.4% | 52.9% | 11.9% | Non-toxic | 97% | Activity (Mus musculus [19]): Active; Activity (HepG2 [20]): Non-toxic; remaining at 1 h, 1 µM [21]: 79.6%; inhibition at 3 µM (CYP2C19 [22]): 16.2%; Activity (Mus musculus [23]): Active; inhibition at 3 µM (CYP2D6 [24]): 7.2%; Activity [25]: Active; Activity (Mus musculus [26]): inactive |
